Experimental data: ChEMBL document CHEMBL5500386, “Design, synthesis and bioactivity evaluation of 4-hydroxycoumarin derivatives as potential anti-inflammatory agents against acute lung injury and colitis” (Eur J Med Chem, 2024)
Active and inactive are the calls of the source. The rule behind the calls is not given here.

Experiments:
J774.A1 [1] = experiment: Antiinflammatory activity in LPS-induced mouse J774.a1 cells assessed as inhibition of IL-6 production at 10 uM pretreated for 2 hrs followed by LPS stimulation and measured after 30 mins by ELISA relative to control; type: functional; details: time 2.5 hrs
In short: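 J774A.1 cells (DMEM, 10 % FBS, 37 °C) treated with 10 μM compound or 4-HC for 2 h, then LPS. After 30 min, IL-6 in medium measured by ELISA. Result is % inhibition, mean ± SEM of three independent experiments.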

J774.A1 [2] = experiment: Cytotoxicity against mouse J774.A1 cells assessed as reduction in cell viability at 10 uM measured after 24 hrs by MTT assay; type: toxicity, cell-based; details: j774.a1, 24 h
In short: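 J774A.1 cells seeded and incubated 24 h, then exposed to 10 μM compound for 24 h. MTT (5.0 mg/mL) added as 10 % for 4 h, formazan dissolved in DMSO with 30 min shaking, absorbance read at 490 nm. Expressed as % of control.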

Mus musculus = experiment: Protection against LPS-induced C57BL/6 mouse model of acute lung injury assessed as reduction in IL-6 level in serum at 20 mg/kg, po administered 3 times for every 12 hrs followed by LPS stimulation at 5 mg/kg and measured after 6 hrs by ELISA; type: functional, organism-based; details: time 30.0 hrs
In short: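 C57BL/6 mice, 6 per group. Gavaged at 20 mg/kg three times at 12 h intervals; controls received saline, and dexamethasone 20 mg/kg served as reference. After the last dose, LPS 5 mg/kg given intratracheally. At 6 h, blood collected for serum IL-6 by ELISA. Left lung lavaged with 3 × 200 μL saline, and BALF assayed for IL-6, total protein and neutrophil count. Mean ± SEM, n = 6.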

SMILES	inhibition at 10 µM (J774.A1 [1]) [%]	inhibition (J774.A1 [1])	other results
O=c1cc(OCCOCCN2CCNCC2)c2ccccc2o1	50.1	–	Activity (J774.A1 [2]): Non-Toxic
O=c1cc(O)c2ccccc2o1 [4-HYDROXYCOUMARINS]	17.3	–	–
Cc1cc(C)cc(COc2cc(=O)oc3ccccc23)c1	17.5	–	–
COCCN1CCN(CCCOc2cc(=O)oc3ccccc23)CC1	–	inactive	–
CC1CCCN(CCOc2cc(=O)oc3ccccc23)C1 (centres undefined)	48.8	–	–
CC(=O)N1CCN(CCCOc2cc(=O)oc3ccccc23)CC1	42.3	–	Activity (J774.A1 [2]): Non-Toxic
COCCN1CCN(CCOc2cc(=O)oc3ccccc23)CC1	–	inactive	–
O=c1cc(OCCCNCCCN2CCCC2)c2ccccc2o1	54.4	–	–
O=c1cc(OCCCNCCCN2CCOCC2)c2ccccc2o1	–	inactive	–
CN(C)CCCOc1cc(=O)oc2ccccc12	–	inactive	–
CCN1CCN(CCCOc2cc(=O)oc3ccccc23)CC1	30.1	–	–
C[C@@H]1C[C@H]2[C@@H]3CCC4=CC(=O)C=C[C@]4(C)[C@@]3(F)[C@@H](O)C[C@]2(C)[C@@]1(O)C(=O)CO	–	–	Activity (Mus musculus): Active
O=c1cc(OCc2cccc(F)c2)c2ccccc2o1	4.36	–	–
CC1CCCN(CCCOc2cc(=O)oc3ccccc23)C1 (centres undefined)	–	inactive	–
COc1cccc(COc2cc(=O)oc3ccccc23)c1	50.4	–	–
O=c1cc(OCC2CO2)c2ccccc2o1 (centres undefined)	–	inactive	–
O=c1cc(OCCN2CCOCC2)c2ccccc2o1	17.5	–	–
O=c1cc(OCCCN2CCCC2)c2ccccc2o1	39	–	–
O=c1cc(OCCNCCc2cccs2)c2ccccc2o1	34.7	–	–
CCN1CCN(CCOc2cc(=O)oc3ccccc23)CC1	18.1	–	–
O=c1cc(OCCN2CCN(C3CC3)CC2)c2ccccc2o1	–	inactive	–
O=c1cc(OCCN2CCN(CCO)CC2)c2ccccc2o1	48.8	–	–
O=c1cc(OCCCCN2CCOCC2)c2ccccc2o1	–	inactive	–
O=c1cc(OCCCNCCc2cccs2)c2ccccc2o1	–	inactive	–
O=c1cc(OCCNCCCN2CCOCC2)c2ccccc2o1	21.8	–	–
O=c1cc(OCCCN2CCN(CCO)CC2)c2ccccc2o1	51.3	–	Activity (J774.A1 [2]): Non-Toxic
